From paper PMC6085501 (EBioMedicine, 2018)
One block for each molecule: values may come before it.

Assays:
[1] = molecular target: Glucose regulated protein 78 kDa (GRP78), recombinant protein immobilised for SPR (UniProt P11021); test: SPR
[2] = tested on: HUVECs; test: Cell Death Detection ELISA; format: cell-based, human; settings: 100 μM, 24 h
Procedure, shortened: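 HUVECs (passages 5–10) seeded at 1–1.5 × 10^4 cells/well and pre-starved 3 h in 2% FBS medium. Co-treated with 100 μM test peptide plus 15 ng/ml VEGF for 24 h. Apoptosis read as cytoplasmic histone-associated DNA fragments by photometric ELISA at 405 nm. Fold change taken against VEGF-only cells set as 1. Mean ± SEM, at least three independent experiments, ANOVA.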

[3] = tested on: human HBT 3477 breast cancer; settings: 250 μg/mouse, nude mice; cited from earlier work
[4] = tested on: Cell-surface GRP78; settings: ISM protein as ligand of cell-surface GRP78; cited from earlier work

Chain of UniProt P11021 (P11021 19-654): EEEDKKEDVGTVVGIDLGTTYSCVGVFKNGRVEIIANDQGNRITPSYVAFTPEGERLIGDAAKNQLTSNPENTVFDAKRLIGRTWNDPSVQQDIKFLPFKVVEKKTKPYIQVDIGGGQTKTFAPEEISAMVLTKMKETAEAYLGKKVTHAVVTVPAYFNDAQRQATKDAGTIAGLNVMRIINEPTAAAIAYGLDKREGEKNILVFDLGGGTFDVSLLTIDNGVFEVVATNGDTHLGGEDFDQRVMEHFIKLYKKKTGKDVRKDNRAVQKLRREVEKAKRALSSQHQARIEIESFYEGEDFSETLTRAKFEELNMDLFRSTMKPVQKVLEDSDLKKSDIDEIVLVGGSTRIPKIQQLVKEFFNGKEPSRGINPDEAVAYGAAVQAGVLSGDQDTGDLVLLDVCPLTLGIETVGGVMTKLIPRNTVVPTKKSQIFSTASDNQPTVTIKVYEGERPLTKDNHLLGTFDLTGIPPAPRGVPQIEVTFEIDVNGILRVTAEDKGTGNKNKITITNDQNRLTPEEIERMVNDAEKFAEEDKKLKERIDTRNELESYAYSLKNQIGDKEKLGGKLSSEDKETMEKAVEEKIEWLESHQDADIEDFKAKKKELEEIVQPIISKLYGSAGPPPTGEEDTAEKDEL

Kd [1]: 211 µM
Molecule: BC71, cyclic peptide c[(bA)(k)RKD(2-D-Nal)]

Molecule: cyclo(KRAAF) [GR35]
proapoptotic activity towards HUVECs (in words) [2]: significantly reduced its proapoptotic activity

Molecule: cyclo(KRKDF) [GR16]
apoptosis, relative fold change ([2]; HUVECs, Cell Death Detection ELISA, Fig. 1a legend): over 1.4

Molecule: cilengitide
suppression of tumor growth as single agent [3]: ineffective

B1: ISM: secreted proapoptotic protein, high-affinity ligand of cell-surface GRP78 (protein, UniProt B1AKI9 30-464, looked up)
Isthmin-1: ADGPDAAAGNASQAQLQNNLNVGSDTTSETSFSLSKEAPREHLDHQAAHQPFPRPRFRQETGHPSLQRDFPRSFLLDLPNFPDLSKADINGQNPNIQVTIEVVDGPDSEADKDQHPENKPSWSVPSPDWRAWWQRSLSLARANSGDQDYKYDSTSDDSNFLNPPRGWDHTAPGHRTFETKDQPEYDSTDGEGDWSLWSVCSVTCGNGNQKRTRSCGYACTATESRTCDRPNCPGIEDTFRTAATEVSLLAGSEEFNATKLFEVDTDSCERWMSCKSEFLKKYMHKVMNDLPSCPCSYPTEVAYSTADIFDRIKRKDFRWKDASGPKEKLEIYKPTARYCIRSMLSLESTTLAAQHCCYGDNMQLITRGKGAGTPNLISTEFSAELHYKVDVLPWIICKGDWSRYNEARPPNNGQKCTESPSDEDYIKQFQEAREY
Kd [4]: 0.0086 µM
